Assay: Toxicity liver stage against HepG2, at 10uM
Format: cell-based
Parameters: test concentration 10 uM, cell line HepG2-A16-CD81EGFP
Settings: human, HepG2-A16-CD81EGFP cells; read-out: INHIBITION
Summary of the method: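 Uninfected HepG2-A16-CD81EGFP cells, 3 × 10^3 per well, 1536-well, plated on prespotted compound at 10 μM final, parasite-free screening media added to match infected plates; puromycin 10 μM positive, DMSO 0.5% negative; run in parallel with 48 h PbLuc assay at 37 °C, 5% CO2; viability by CellTiter-Glo luminescence, normalized to controls.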

Row | Structure (SMILES) | cytotoxicity at 10 µM [%]
1 | CC(C)Cc1nc(OCC(N)=O)c(C#N)c2c1CCCC2 | -9.53
2 | COc1ccc(-c2csc3c2c(N)nc(=O)n3CCN(C)C)cc1 | -49.9
3 | COc1ccc(-c2n[nH]c(C)c2CC(=O)N2CCOCC2)cc1 | -14.2
4 | Cc1nnc(C2CCN(C(=O)c3ccc4nccnc4c3)CC2)s1 | 5.05
5 | Cn1cccc1C(=O)N1CC[C@@H]2[C@@H]1CC(=O)N2CC1CCOCC1 | -2.82
6 | O=C(C1CCOC1)N1CCc2ncnc(NC3CCC3)c2CC1 (stereo not drawn) | -151
7 | CC(C)Nc1nc2c(c(N(C)C)n1)CCN(C(=O)c1cc[nH]n1)CC2 | 6.59
8 | c1ccc(COC[C@H]2CC[C@H]3[C@H](CCN3Cc3ccco3)O2)nc1 | -144
9 | CSc1nc2ncc3c(=O)n(CCN4CCCCC4)ccc3n2n1 | 5.23
10 | Cc1ccc(N2CCN(C(=O)COc3nccc(C)n3)CC2)nn1 | -25.1
11 | CN(C)C(=O)C1CCCN(C(=O)c2ccccc2-n2cc(CN)cn2)C1 (stereo not drawn) | 11.6
12 | Cc1cc(CCC(=O)O)nc(C2CCCN2c2ccnc(C)n2)n1 (stereo not drawn) | -8.12
13 | Cc1cc(CN(C)Cc2ncc(-c3ccccc3)o2)no1 | -13.8
14 | O=c1oc2ccccc2n1CCN(CC1CCOC1)C1CC1 (stereo not drawn) | 4.78
15 | CCOCCNC(=O)c1cnc(Sc2nccn2C)c(Cl)c1 | -44.6
16 | CCN(C)S(=O)(=O)N1CCC(C(O)c2ccc(F)cc2)CC1 (stereo not drawn) | -22
17 | O[C@@H]1CN(Cc2cc(Cl)cc3cccnc23)C[C@@H]1O | 0.342
18 | CC(C)c1nnc2n1CC(CNC/C=C/c1ccccc1)CC2 (stereo not drawn) | 3.76
19 | COc1ccc(-c2nc(CCNC(=O)NC3CCC(O)CC3)co2)cc1 (stereo not drawn) | 7.66
20 | COCc1cc(N(C)Cc2ncnn2C)nc(C(C)(C)C)n1 | 6.39
21 | COc1ccc2c(c1)CCCN2C(=O)CN1CCOC(C)C1 (stereo not drawn) | 2.59
22 | COCC(=O)N1CCN(C(=O)C2(c3ccc(C)c(OC)c3)CC2)CC1 | -8.19

Row | Structure (SMILES) | cytotoxicity at 10 µM [%]
23 | CNS(=O)(=O)c1cccc(C(C)NCc2cccc(O)c2)c1 (stereo not drawn) | 1.14
24 | CCOc1cc(C)nc(N2CCN(Cc3nccn3CC)CC2)n1 | -3.81
25 | COc1c(CNCc2cccnc2N2CCN(C)CC2)c(C)nn1C | -134
26 | COc1cc(OC)cc(C2(O)CCN(Cc3ncc(C)o3)CC2)c1 | 17
27 | CCNc1ncc(C(=O)Nc2nnc(N3CCCCC3)[nH]2)s1 | -12.4
28 | CN(Cc1ccc(C#N)cc1)Cn1nccc1-c1cccnc1 | 8.4
29 | CCN(C)S(=O)(=O)NCC1(c2ccccc2Br)CC1 | 1.22
30 | Cn1cc(N2CCCC(SCc3nc(C4CC4)no3)C2=O)cn1 (stereo not drawn) | 21.8
31 | Cc1cccc(N2N=C(C(=O)NC(C)Cn3cccn3)CCC2=O)c1 (stereo not drawn) | 0.479
32 | CCN1CCC(NC(=O)Cc2csc(C(C)(C)C)n2)CC1 | -16.3
33 | Cc1cc(NC(=O)CN(CC(C)O)c2ccccc2)on1 (stereo not drawn) | -2.15
34 | CC(C)c1nnc(NC(=O)Cc2ccc(F)cc2)[nH]1 | -8
35 | NC(=O)[C@@H]1Cc2ccccc2CN1S(=O)(=O)N1CCCCC1 | 3.33
36 | Cn1cnnc1C1CCN(C(=O)c2cc(-c3ccccc3)on2)CC1 | 3.77
37 | Cc1noc(CS(=O)(=O)C(C)C(=O)N(C)c2ccccc2)n1 (stereo not drawn) | 9.26
38 | CN(C(=O)Cn1nnnc1C(C)(C)C)c1ccccc1 | -48.4
39 | CN(C)C(C(=O)Nc1nccs1)c1c(F)cccc1Cl (stereo not drawn) | -44.4
40 | CCN(Cc1noc(CC(C)C)n1)Cc1ccccc1Cl | -50.6
41 | O=C(CN1CCC(C(=O)c2cc(F)ccc2F)CC1)NC1CCCC1 | 4.93
42 | CC(C)Nc1ncnc2c1CCN(C(=O)NCc1cccc(F)c1)CC2 | -110
43 | CC(=O)N1CCC(c2nnc3ccc(C(=O)NCC(C)C)cn23)C1 (stereo not drawn) | -108
44 | COc1nn(C)c2c1CCCN(C(=O)c1cscn1)C2 | -97.2

Row | Structure (SMILES) | cytotoxicity at 10 µM [%]
45 | O=C(Cc1ccccc1)N1CCC2(CC1)CN(c1ncccn1)CCO2 | -72.3
46 | COCC(=O)N1C[C@H]2CN(Cc3cccc(F)c3)C(=O)[C@H]2C1 | -83.5
47 | CC(=O)N1CCC2(CCN(C(=O)c3ccc(Cl)c(C(F)(F)F)c3)C2)C1 (stereo not drawn) | -85.8
48 | COCCC(=O)N1CCn2c(COCC3CC3)cnc2C1C (stereo not drawn) | 4.17
49 | O=C(CO)N1CCc2onc(Cn3cccn3)c2C1 | 0.436
50 | COc1ccc(CCN2C(=O)O[C@@H]3CN(C)C[C@@H]32)cc1 | -2
51 | Cc1cc(N2CCN(Cc3ccsc3)C(CCO)C2)nc(N)n1 (stereo not drawn) | -7.3
52 | COCCn1cncc1CN1CCC(C(C)=O)(c2ccccc2)CC1 | 1.92
53 | Cc1ccc(OCC2CCCN(CC3CCOCC3)C2)cc1 (stereo not drawn) | 16.1
54 | COc1ccc(C(=O)C2CCCN(c3nccc(N)n3)C2)c(C)c1 (stereo not drawn) | 5.67
55 | CC1(c2ccccc2)CCCN(Cc2cncn2C2CC2)C1 (stereo not drawn) | -1.06
56 | CCN(CC)C(=O)[C@@H]1C[C@@H](NC(=O)c2ccn(C(C)(C)C)c2)CN1C | -4.12
57 | Cc1cccc(=O)n1CCC(=O)N1CC[C@](C)(O)[C@H](C)C1 | 2.81
58 | CNS(=O)(=O)c1ccc(CN2CCCC2c2ccc(F)cc2)cc1 (stereo not drawn) | 11.6
59 | COc1ccc(Oc2ncccc2C(N)=O)cc1CN1CCCC1 | 0.0453
60 | CC(C)=CCN1CCN(CCCc2ccccc2)[C@H]2CS(=O)(=O)C[C@H]21 | -1.06
61 | C1CCC(CNC2CCSCC2)(N2CCOCC2)CC1 | -14.5
62 | CCc1nc(C)sc1CNC1CCN(Cc2ccccc2)C1 (stereo not drawn) | -31.7
63 | Cc1cc2nc(C(C)C)cc(NC(C)c3nncn3C3CCCC3)n2n1 (stereo not drawn) | 8.91
64 | COc1cc(-c2nccn2C(C)CCn2cccn2)cc2c1OCO2 (stereo not drawn) | 0.562
65 | Cc1ccc(C(C(=O)N(C)CCc2cn[nH]c2)N(C)C)cc1 (stereo not drawn) | 0.0341
66 | Cc1ccc(CN(C)c2nccc(-c3cn(C)nc3C)n2)o1 | 4.17

Row | Structure (SMILES) | cytotoxicity at 10 µM [%]
67 | CC(C)CN1CCCC1c1ccc(C(=O)Nc2ccc3[nH]nnc3c2)s1 (stereo not drawn) | 19.1
68 | COC(=O)CC1C(=O)NCCN1c1nc2c(s1)c(C)nn2C (stereo not drawn) | -7.36
69 | Cc1ccnn1CC(=O)N(C)Cc1cnn(-c2ccccc2)c1 | 9
70 | Cc1nc(N2CCC(O)(c3ccc(F)cc3)CC2)c2c(C)nn(C)c2n1 | -0.503
71 | CN(C)c1nc2c(c(=O)[nH]1)CCN(C(=O)c1c[nH]c(=O)c(Cl)c1)C2 | 6.32
72 | CSc1ccc(CN(C(=O)c2cc(C)[nH]c(=O)c2)C2CC2)cc1 | -49.5
73 | CCSCCNc1nc(-c2ccccn2)nc2c1c(C)nn2C | 6.35
74 | COCCN(C)C[C@H]1C[C@H](CO)CN(C(=O)c2ccc(=O)n(C)c2)C1 | -1.06
75 | O=C(NCc1cc2ccccc2s1)c1cc(CN2CCCC(O)C2)on1 (stereo not drawn) | -40
76 | O[C@@H]1CN(c2noc(C3CC3)n2)CC[C@H]1c1ccc2ccccc2c1 | 5.11
77 | CCc1ccccc1OCCNCCc1c[nH]cn1 | 4.69
78 | COc1ccc(-c2ccccc2CCN)c(OC)c1OC | 2.79
79 | Cc1cc(C)n(CC(=O)N2Cc3cnc(C(C)(C)C)nc3C2)n1 | 3.1
80 | COCCCNCc1cc(O)c2cc(C)cc(C)c2n1 | -6.31
81 | CC1CNC(=O)CCN1Cc1cc(O)c2cccc(F)c2n1 (stereo not drawn) | -4.5
82 | Cc1cnn(C2CN(Cc3nc(-c4ccccn4)no3)C2)c1 | 3.24
83 | COc1cccc(C(NCc2ccc(SC)cc2)c2nccn2C)c1 (stereo not drawn) | -5.54
84 | O=C(CC1C=CCC1)Nc1ncn(CC(=O)N2CCCCCC2)n1 (stereo not drawn) | -3.72
85 | CC(c1nc(C2CC2)no1)N1CCN(Cc2noc(C3CC3)n2)CC1 (stereo not drawn) | 4.63
86 | Cc1cnn(CCNCc2ccccc2C#N)c1 | -9.14
87 | CC(O)CN1CCN(C(=O)c2ccc(N(C)C)nn2)CC1 (stereo not drawn) | -13.4
88 | COc1ccccc1C(=O)NC(C)CC(=O)O (stereo not drawn) | -2.43

Row | Structure (SMILES) | cytotoxicity at 10 µM [%]
89 | Cc1nc(C2CCCN(C(=O)c3cccc(S(C)(=O)=O)c3)C2)no1 (stereo not drawn) | -2.33
90 | Clc1ccc(-n2cc(CNC3CCc4ncnn4C3)cn2)cc1 (stereo not drawn) | 0.77
91 | CNc1cc2c(nn1)CCN(C(=O)c1ccoc1)C2 | 4.6
92 | CCn1c(CN2CCCC(O)(c3ccc(F)cc3)CC2)cnc1SC (stereo not drawn) | -0.466
93 | COc1ccc(F)c(CN2CCC(c3cc(O)nc(C)n3)C2)c1 (stereo not drawn) | 5.61
94 | Cc1noc(C)c1CN1C[C@@H]2COC[C@H](C(=O)N3CCCCO3)[C@@H]2C1 | -1.98
95 | COc1ccc2c(c1)C1(CCN(Cc3nccs3)CC1)N(C)CC2 | -148
96 | CCc1cnc(N2CC[C@H]3[C@@H]2CCC(=O)N3CC2CCOCC2)nc1 | 4.28
97 | O=C1NCC[C@]12CN(Cc1ccncc1)C[C@H]2c1ccccc1 | -147
98 | c1ccc(COC[C@H]2CC[C@H]3[C@H](CCN3Cc3ccccn3)O2)nc1 | -84.7
99 | Fc1cccc(N2C[C@H]3CCN(c4cccnc4)C[C@H]3C2)c1 | 15.4
100 | CCC1=N[C@@]2(CC[C@@H]3CN(Cc4ccc(Cl)cc4)C[C@@H]32)C(=O)N1C | 1.98
101 | CNC(=O)[C@H]1C[C@@H]2CN(S(=O)(=O)c3cccc(C)c3)C[C@@H]2N1C | 1.59
102 | OC1(Cn2ccc3ncccc32)CCN(Cc2ccccn2)CC1 | 5.33
103 | O=C(Cc1ccc(F)cc1)N1CCn2cc(Cn3cccn3)nc2C1 | 4.58
104 | O=C([C@H]1C[C@H]2OCC[C@H]2N(CC2CCOCC2)C1)N1CCCCO1 | -73.9
105 | Cc1ccc(CN2CCC3(CC2)C(c2ccccc2)CC(=O)N3C)o1 (stereo not drawn) | -101
106 | COCC1CN(C(=O)COc2ccccc2)Cc2ncn(C)c21 (stereo not drawn) | 0.104
107 | CN(Cc1cccnc1)C1CC2(CCN(Cc3ccccn3)CC2)C1 | -84
108 | COc1ccc2c(c1)sc(=NC(=O)CSCC(=O)Nc1nccs1)n2C | -8.36

From ChEMBL document CHEMBL4513216, “Probing the Open Global Health Chemical Diversity Library for Multistage-Active Starting Points for Next-Generation Antimalarials” (ACS Infect Dis, 2020)
